Results taken from ChEMBL document CHEMBL1158481, “Adenine-based acyclic nucleotides as novel P2X3 receptor ligands” (J Med Chem, 2009).
Active and inactive are the calls of the source. The rule behind the calls is not given here.

How the values were obtained:
Conditions in all cases: HEK293
[1] = biological target: T1, P2X purinoceptor 3 (Rattus norvegicus) (UniProt P49654); assay: Agonist activity at rat P2X3 receptor expressed in HEK cells assessed as induction of inward current at 100 uM by patch clamp method relative to alpha, beta-meATP; type: functional, cell-based
T1 sequence (whole entry): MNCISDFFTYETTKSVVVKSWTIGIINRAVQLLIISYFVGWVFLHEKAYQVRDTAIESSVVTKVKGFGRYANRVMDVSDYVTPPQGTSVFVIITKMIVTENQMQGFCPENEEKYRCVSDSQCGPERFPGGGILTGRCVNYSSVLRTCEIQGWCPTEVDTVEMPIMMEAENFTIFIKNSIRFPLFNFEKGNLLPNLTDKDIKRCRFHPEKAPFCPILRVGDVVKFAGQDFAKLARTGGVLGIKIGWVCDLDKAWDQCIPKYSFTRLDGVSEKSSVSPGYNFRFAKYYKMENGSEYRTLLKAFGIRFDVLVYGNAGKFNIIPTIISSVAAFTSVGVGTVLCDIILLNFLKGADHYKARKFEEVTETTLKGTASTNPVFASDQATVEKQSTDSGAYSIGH
Summary of the method: (§1)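 HEK 293T cells transiently transfected with rat P2X3 (calcium phosphate), recorded 48 h post-transfection by whole-cell patch clamp at -60 mV in HEPES-buffered saline pH 7.4, CsCl pipette. Compound applied at 100 μM by rapid superfusion; inward current compared with averaged control current from ≥3 applications of α,β-meATP 100 μM for 2 s, 5 min apart.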

[2] = biological target: T1, P2X purinoceptor 3 (Rattus norvegicus); assay: Activity at rat P2X3 receptor expressed in HEK cells assessed as induction of inward current at 100 uM by patch clamp method; type: cell-based; summary of the method: as §1
[3] = biological target: T1, P2X purinoceptor 3 (Rattus norvegicus); assay: Antagonist activity at rat P2X3 receptor expressed in HEK cells assessed as inhibition of alpha, beta-meATP-induced inward current at 100 uM by patch clamp method; type: functional, cell-based; design: scale not given: the % may be the effect or the level left
Summary of the method: (§2)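 Rat P2X3 subunit plasmid transfected (calcium phosphate) into HEK 293T cells, used 48 h later. Whole-cell clamp at -60 mV, fast superfusion; acyclic nucleotide (100 μM) preapplied 20 s, then α,β-meATP 100 μM for 2 s. Peak inward current expressed as % of control α,β-meATP response; n=7 cells, mean ± SEM, paired t or Mann-Whitney test.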

[4] = biological target: T1, P2X purinoceptor 3 (Rattus norvegicus); assay: Agonist activity at rat P2X3 receptor expressed in HEK cells assessed as induction of alpha, beta-meATP inward current at 100 uM pretreated before alpha, beta-meATP induction by patch clamp method; type: functional, cell-based; summary of the method: as §2
[5] = biological target: T1, P2X purinoceptor 3 (Rattus norvegicus); assay: Activity at rat P2X3 receptor expressed in HEK cells assessed as depression of amplitude current subsequent response to alpha, beta-meATP by patch clamp method relative to control; type: cell-based; summary of the method: as §2
[6] = biological target: T1, P2X purinoceptor 3 (Rattus norvegicus); assay: Activity at rat P2X3 receptor expressed in HEK cells assessed inhibition of alpha, beta-meATP induced response by patch clamp method; type: cell-based; summary of the method: as §2

Row | SMILES | Activity [1] | Activity [2] | other results
1 | Nc1nc(Cl)nc2c1ncn2CCCCOP(=O)(O)OP(=O)(O)O | Active | – | –
2 | Nc1nc(N)c2ncn(CCCCOP(=O)(O)OP(=O)(O)O)c2n1 | Active | Active | –
3 | Nc1nc(N)c2ncn(CCCCOP(=O)(O)O)c2n1 | inactive | inactive | Activity [3]: 20%
4 | CCCCC#Cc1nc(N)c2ncn(CCCCOP(=O)(O)O)c2n1 | inactive | inactive | Activity [3]: 20%
5 | Nc1nc(N)c2ncn(CCCCOP(=O)(O)OP(=O)(O)OP(=O)(O)O)c2n1 | 25% | Active | Activity [4]: 17%
6 | Nc1ncnc2c1ncn2[C@@H]1O[C@H](COP(=O)(O)CP(=O)(O)OP(=O)(O)O)[C@@H](O)[C@H]1O (single isomer, unassigned) | – | Active | –
7 | Nc1nc(OCCc2ccccc2)nc2c1ncn2CCCCOP(=O)(O)OP(=O)(O)OP(=O)(O)O | Active | – | –
8 | Nc1nc(I)nc2c1ncn2CCCCOP(=O)(O)O | inactive | inactive | Activity [5]: 80%; Activity [3]: 20%
9 | Nc1nc(OCCc2ccccc2)nc2c1ncn2CCCCOP(=O)(O)OP(=O)(O)O | Active | – | –
10 | Nc1ncnc2c1ncn2CCCCOP(=O)(O)O | inactive | – | –
11 | Nc1nc(Cl)nc2c1ncn2CCCCOP(=O)(O)O | inactive | – | Activity [3]: 20%
12 | Nc1ncnc2c1ncn2CCCCOP(=O)(O)OP(=O)(O)O | 32% | – | –
13 | Nc1nc(Cl)nc2c1ncn2CCCCOP(=O)(O)OP(=O)(O)OP(=O)(O)O | 30% | – | –
14 | CCCCC#Cc1nc(N)c2ncn(CCCCOP(=O)(O)OP(=O)(O)OP(=O)(O)O)c2n1 | 38% | Active | Activity [6]: Active
15 | Nc1ncnc2c1ncn2CCCCOP(=O)(O)OP(=O)(O)OP(=O)(O)O | 36% | – | –
16 | Nc1nc(I)nc2c1ncn2CCCCOP(=O)(O)OP(=O)(O)OP(=O)(O)O | 60% | Active | Activity [6]: Active
17 | Nc1nc(OCCc2ccccc2)nc2c1ncn2CCCCOP(=O)(O)O | inactive | – | Activity [3]: 20%
